CHOP UPR activ – activators of apoptotic arm of unfolded protein response (CHOP); activation, % at 10 µM; CHO-CHOP luciferase reporter, UPR activation, luminescence; percent of tunicamycin response over DMSO baseline; AID 449763; hit rate 0.34% among 330,000;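 active means at 10 µM dose, activation of 40% or more, normalized to positive control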;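 further: 100% = tunicamycin at 10 µg/mL and 0% = DMSO alone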
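measured by = luciferase luminescence | assay system = CHO-CHOP cells, stable luciferase reporter of PERK-eIF2a-CHOP signalling | amount = 500 reporter cells seeded per well | timing = 6 h compound exposure at 37 °C after overnight seeding | controls = positive tunicamycin 10 µg/mL, negative DMSO alone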
PvdQ inh – P. aeruginosa PvdQ acylase inhibition | inhibition, % at 10 µM | AID 488965 | purified PvdQ acylase, fluorescence plate reader | hit rate 0.063% among 340,000; in the data active means inhibition above about 30%, passing the limit was not always enough;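 further: 0% = vehicle neutral wells and 100% = reference inhibitor wells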
CHOP inh – CHOP inhibition in unfolded protein response. inhibition, % at 10 µM. hit rate 3.8% among 220,000. AID 2732. CHO-K1 CHOP-promoter luciferase, tunicamycin-induced, 15-18 h;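 active means compounds that reduced the stress-induced luciferase reporter signal by more than about 70% of percent inhibition, limit read from the data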;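 further: 0% = tunicamycin plus vehicle and 100% = wells without tunicamycin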
XBP1 UPR activ – activators of adaptive arm of unfolded protein response (XBP1) | CHO-XBP1 luciferase reporter, IRE1-XBP1 UPR activation, luminescence; percent of tunicamycin response, DMSO as zero | hit rate 0.33% among 330,000 | activation, % at 20 µM;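 active means versus positive control, 20 µM dose yields 30% or more activation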;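 further: 100% = tunicamycin at 10 µg/mL and 0% = DMSO only wells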
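Material: CHO cell line with stable XBP1 luciferase reporter; schedule: 16-18 h cell attachment at 37 °C, then 6 h compound exposure; signal: glow luminescence from Steady-Glo reagent; medium: serum-containing F12 medium, 10% FBS; benchmarks: tunicamycin 10 µg/mL and vehicle-only wells; read-out: percent activation relative to tunicamycin reference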
CHOP inh conf – confirmation of CHOP induction inhibitors; shares compounds with CHOP inh; CHO-CHOP promoter luciferase reporter, tunicamycin-induced, luminescence; hit rate 45% among 2,100; AID 504437; inhibition, % at 10 µM;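 active means mean of three repeat readings of reporter signal inhibition above a set limit, cut at about 70% in these data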;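 further: 0% = tunicamycin plus vehicle and 100% = wells lacking tunicamycin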
Active calls of the source: *; x = no result given. This is one part of a sample in which hits are shown more often than they occur.

SMILES | CHOP UPR activ | PvdQ inh | CHOP inh | XBP1 UPR activ | CHOP inh conf
CC(=O)COc1c(-c2ccco2)oc2ccccc2c1=O | 2 | -5 | x | -2 | x
O=C1Nc2ccccc2/C1=C/c1ccccc1Cl | -1 | -8 | x | 0 | x
CCn1c(Cc2cccc3ccccc23)nnc1SCC(=O)Nc1nccs1 | -4 | -9 | 14 | -4 | x
O=c1c2ccccc2c(C=Nc2cccc(O)c2)c(O)n1-c1ccc2c(c1)OCO2 | 2 | -12 | 107* | 3 | 16
CC(=O)Nc1ccc(NC(=O)c2nc(S(=O)(=O)Cc3cccc(C)c3)ncc2Cl)cc1 | -11 | -9 | x | -11 | x
O=C(N/N=C/c1c[nH]c2ccccc12)c1cc(-c2ccc(-c3ccccc3)cc2)n[nH]1 | 29 | -12 | 109* | 4 | 40
Cn1c(=O)n(Cc2ccc(F)cc2)c(=O)c2c1nc1n2CCCN1C1CCCCC1 | -3 | 19 | 103* | 0 | 26
O=C(Oc1cccc2cccnc12)c1ccc(N2C(=O)C3C4CCC(C4)C3C2=O)cc1 (centres undefined) | 7 | 3 | 7 | 4 | x
c1ccc2c(-c3c[nH]c4ccccc34)c3ccccc3nc2c1 | -1 | -5 | 98* | 1 | -18
CCOC(=O)c1c(NC(=O)c2ccno2)c2cc([N+](=O)[O-])ccc2n1C | 0 | -1 | -10 | -2 | x
Cc1ccc(NC(=O)CSc2nc(=O)n(CCN3CCOCC3)c3c2CCCC3)cc1 | 0 | -17 | x | -2 | x
CC(=O)NC(c1ccccc1)c1cc(Cl)c2cccnc2c1O (centres undefined) | 0 | -5 | x | 1 | x
C/C=C/Cn1c(SCCCc2ccccc2)nc2c1c(=O)[nH]c(=O)n2C | 2 | 4 | 103* | 2 | 103*
COc1cc(C)ccc1S(=O)(=O)N1CCN(C23CC4CC(CC(C4)C2)C3)CC1 | -1 | -13 | 105* | 0 | 12
O=S1(=O)c2ccccc2N=NN1Cc1ccc(Cl)cc1 | -1 | -8 | 109* | -2 | 16
CCOc1ccc2[nH]c(=O)c(C(c3nnnn3C3CCCCC3)N3CCN(C)CC3)cc2c1 (centres undefined) | 0 | -2 | 1 | -2 | x
O=C1NN=C(c2ccc(Cl)cc2)CC1c1cccc(Cl)c1 (centres undefined) | -3 | -11 | 102* | -3 | 44
COc1cccc(/C=C/c2ccc3cccc(O)c3n2)c1OC | 26 | 3 | x | 5 | x
CS(=O)c1nc(-c2ccc(Br)cc2)cc(-c2ccccc2)c1C#N (centres undefined) | 162* | 7 | x | 1 | -14
Cc1nc(N)nc(N)c1Oc1ccc(Cl)cc1 | x | 4 | x | x | x
Cc1onc(-c2c(F)cccc2Cl)c1C(=O)N(C)CCc1ccccn1 | -1 | 6 | x | -6 | x
CCOC(=O)c1ccc(N=Cc2nc(-c3ccccc3)oc2OC(C)=O)cc1 | 1 | -9 | 106* | 5 | -19
Nc1cccc(-c2cn(-c3cc4cc(C#CC5(O)CCCCC5)ccc4oc3=O)nn2)c1 | 0 | -12 | x | -4 | x
CCc1ccc(C2=C/C(=C/c3cccnc3)C(=O)O2)cc1 | 0 | -14 | 103* | -3 | -59
Cc1cccc(Oc2cc(NC(=O)Cn3cnc([N+](=O)[O-])n3)cc([N+](=O)[O-])c2)c1 | x | -10 | 103* | x | 34
SMILES | CHOP UPR activ | PvdQ inh | CHOP inh | XBP1 UPR activ | CHOP inh conf
CC(C)(C)C(=O)c1no[n+]([O-])c1/C(=N/O)C(C)(C)C | 0 | -4 | 108* | 2 | 78*
CCOC(=O)c1cc2c(ccn2C)n1CC(=O)N1CCN(c2ccc(F)cc2)CC1 | -2 | -8 | -13 | -4 | x
COc1ccc(N2CCN(C(=O)CCNC(=O)c3ccc(C(C)(C)C)cc3)CC2)cc1 | 0 | 7 | 41 | -1 | x
C=C1C(=O)C=C2CN(C(=O)c3ccccc3)[C@@](Cc3ccc(F)cc3)(C(=O)OC)[C@@H]12 | -9 | 3 | 109* | -10 | 128*
CC(C)(C)c1cc(C(c2cccnc2)N2CCN(CCO)CC2)cc(C(C)(C)C)c1O (centres undefined) | -9 | 6 | 110* | -9 | -60
CCOc1cc(/C=C/C(=O)OCC(=O)NCc2ccco2)cc(Cl)c1OC | -1 | 11 | x | -3 | x
Cc1cc(C)c(C)c(OCC(=O)NCC2CCCO2)c1 (centres undefined) | 2 | -4 | 34 | 2 | x
OC1(Cc2cc(-c3ccccc3)no2)CCN(CCCc2ccccc2)CC1 | 3 | -16 | x | -2 | x
CCOC(=O)c1cc([N+](=O)[O-])c([N+](=O)[O-])cc1NC(C)=O | x | -4 | 107* | x | 91*
CCOc1ccc(-c2nc(N)ncc2Oc2ccccc2Br)c(O)c1 | -4 | -22 | 106* | -1 | 47
Oc1c(Cl)cc(Cl)cc1C1Nc2ccccc2-n2cccc21 (centres undefined) | 2 | -5 | -9 | -3 | x
CCN(C(=O)CSc1nnc(-c2c[nH]c3ccccc23)n1C1CC1)C1CCS(=O)(=O)C1 (centres undefined) | -1 | -9 | x | -4 | x
CN(CCCC[C@H](CNCc1ccc(-c2ccccc2)cc1)N1C[C@H](c2ccccc2)N(CCc2ccc(Cl)c(Cl)c2)C(=O)C1=O)Cc1ccc(-c2ccccc2)cc1 | x | x | 107* | x | 112*
CCOC(=O)C1CCCN(S(=O)(=O)c2ccc(NC(C)=O)cc2)C1 (centres undefined) | -1 | -3 | 10 | 1 | x
CN1C(=O)CSC1=NCC12CC3CC(CC(C3)C1)C2 | 0 | 7 | 105* | -5 | 7
NC(N)=N/N=C/c1ccc(OCc2ccc(Cl)cc2)cc1 | 6 | 8 | 107* | 5 | 3
Cc1ccc(NC2=C/C(=N\S(=O)(=O)c3cccs3)c3ccccc3C2=O)c(C)c1 | -4 | -3 | x | -3 | 119*
CC1=C(CO)C(=O)OC([C@@H](C)C2CC[C@H]3C4C[C@H]5O[C@]56[C@@H](O)C=CC(=O)[C@]6(C)C4CC[C@]23C)C1 (some centres undefined) | x | 0 | 107* | x | 106*
Cc1ccc(S(=O)(=O)C2(C(=O)N3CCN(c4ccccc4F)CC3)CC2)cc1 | 1 | -4 | x | 1 | x
O=c1ccc2cc(S(=O)(=O)N3CCN(c4ccccc4)CC3)ccc2[nH]1 | -3 | -7 | x | 2 | x
CCc1ccc2c(c1)/C(=C/C(=O)c1cccs1)C(=O)N2 | -7 | -21 | 109* | -9 | -22
Cc1ccc(Cl)cc1NC(=O)CCC(=O)Nc1cc(Cl)ccc1C | -1 | -7 | 100* | 3 | -15
Cc1ccc2nc(/C(C#N)=C/c3ccc(-c4cccc([N+](=O)[O-])c4)o3)[nH]c2c1 | x | -15 | 108* | x | 52
Cc1nn(-c2ccccc2Cl)c(Cl)c1/C=N/Nc1nc2ccccc2s1 | -6 | 0 | 97* | -3 | 98*
O=C(CCl)Nc1cn(-c2ccccc2)nc1-c1ccccc1 | 6 | -3 | 107* | -5 | 106*
C(=N\Nc1ncnc2sc3c(c12)CCC3)/c1cccs1 | -1 | 7 | 102* | 6 | 73*

Screens (PubChem)
